The values below come from ChEMBL document CHEMBL3232803, “Optimization of potency and pharmacokinetic properties of tetrahydroisoquinoline transient receptor potential melastatin 8 (TRPM8) antagonists” (J Med Chem, 2014).

A word on the bioavailability: it is dose-corrected exposure relative to a reference, in per cent. Low values mean poor availability, high ones good availability. As a reminder, the Cmax is the highest concentration seen after dosing. What is called AUC(0-inf) is the area under the concentration-time curve extrapolated to infinity. The term Tmax denotes the time from dosing to the highest level.

What all share (assay type): ADME, organism-based
The nature of data set [1]: Oral bioavailability in Sprague-Dawley rat. Particulars: in vivo. In outline:
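Male Sprague−Dawley rats, n = 3 per group. Iv arm: fed animals, 2 mg/kg in DMSO. Oral arm: fasted animals, 5 or 10 mg/kg by gavage as a suspension in 5% Tween 80/Oraplus. Plasma sampled to 16 h, measured by LC-MS/MS, analysed noncompartmentally.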

The nature of data set [2]: Cmax in Sprague-Dawley rat at 5 mg/kg, po by LC-MS/MS analysis. Conditions: in vivo. The arrangement: dose 5 mg/kg, route oral. The method, boiled down:
(§1)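 Fasted male Sprague−Dawley rats (n = 3) given oral gavage as a suspension in 5% Tween 80/Oraplus. Blood sampled up to 16 h post dose, plasma prepared by centrifugation and assayed by LC-MS/MS. Total plasma concentration-time data analysed by noncompartmental methods.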

Data set [3] can be described thus: AUC (0 to infinity) in Sprague-Dawley rat at 5 mg/kg, po by LC-MS/MS analysis. The arrangement: time infinity, dose 5 mg/kg, route oral. Particulars: plasma. In outline:
as §1

A short description of data set [4]: Volume of distribution at steady state in Sprague-Dawley rat at 2 mg/kg, iv by LC-MS/MS analysis. The arrangement: dose 2 mg/kg, route intravenous. Particulars: in vivo, read-out: Vdss. In outline: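 Fed male Sprague−Dawley rats (n = 3) dosed iv at 2 mg/kg in DMSO. Plasma sampled up to 16 h, quantified by LC-MS/MS. Noncompartmental analysis of total plasma concentration-time data.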

The nature of data set [5]: Oral bioavailability in Sprague-Dawley rat at 5 mg/kg by LC-MS/MS analysis. Conditions: in vivo. In outline:
as §1

The nature of data set [6]: Tmax in Sprague-Dawley rat at 5 mg/kg, po by LC-MS/MS analysis. More on the design: dose 5 mg/kg, route oral. Particulars: in vivo. In outline: as §1
A short description of data set [7]: Plasma concentration in unilateral cartoid artery cannulated Sprague-Dawley rat model at 3 mg/kg, po after […]. The arrangement: dose 3 mg/kg, route oral.

Structures are written as SMILES.

As to `N#Cc1ccc(NC(=O)N2CCc3cccnc3[C@H]2c2ccc(C(F)(F)F)cc2)cc1`, in data set [1], the bioavailability was determined as 70%.

Regarding `C[C@H](NC(=O)N1CCc2cccnc2[C@H]1c1ccc(C(F)(F)F)cc1)C(F)(F)F`, in data set [2], the Cmax amounted to 1580 nM. For the same molecule, the AUC(0-inf) in data set [3] was determined as 12 µM·h. The Vd in data set [4] amounted to 2.7 L/kg.

On to `C[C@H](NC(=O)N1CCc2ccccc2[C@H]1c1ccc(C(F)(F)F)c(F)c1)C(F)(F)F`, for which, in data set [2], the Cmax stood at 1670 nM. Further, the bioavailability in data set [5] came to 67%. This molecule displayed an AUC(0-inf) in data set [3] of 12.1 µM·h. Besides, the Vd in data set [4] turned out to be 3 L/kg.

Regarding `C[C@H](NC(=O)N1CCc2cccnc2[C@H]1c1ccc(C(F)(F)F)c(F)c1)C(F)(F)F`, the Cmax in data set [2] worked out at 3860 nM. In addition, in data set [5], the bioavailability was determined as 51%. Further, the Tmax in data set [6] was 5.3 h. This molecule also displayed an AUC(0-inf) in data set [3] of 71.9 µM·h. This molecule registered a concentration at […] in data set [7] of 1270 nM. Also, the Vd in data set [4] turned out to be 1.7 L/kg.
